In ChEMBL document CHEMBL1133607, “Nonpeptide analogues of dynorphin A(1-8): design, synthesis, and pharmacological evaluation of kappa-selective agonists” (J Med Chem, 2000):
Residues, ends and D or L forms follow the SMILES beside them. *: point of attachment. X1 = CC1C2Cc3ccc(O)cc3[C@]1(C)CCN2CC1C[C@]1(C(=O)*)c1ccccc1

molecular target: Mu-type opioid receptor (Rattus norvegicus, UniProt P33535); assay: Displacement of [3H]diprenorphine from opioid receptor mu 1 on crude membrane fractions obtained from whole rat brain (minus cerebellum); assay type: tissue-based
In short: (§1)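 Rat whole-brain (minus cerebellum) crude membranes, 1 mg protein/tube, in 50 mM Tris-HCl pH 7.4 with aprotinin, leupeptin and bacitracin. […] U50,488 and DADLE (300 nM each) saturate κ and δ sites; 1 µM DAMGO defines nonspecific binding. Compounds tested at 10^-11 to 10^-5 M. Ki values are the mean of three experiments in duplicate.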

Sequence of Mu-type opioid receptor (P33535 whole entry): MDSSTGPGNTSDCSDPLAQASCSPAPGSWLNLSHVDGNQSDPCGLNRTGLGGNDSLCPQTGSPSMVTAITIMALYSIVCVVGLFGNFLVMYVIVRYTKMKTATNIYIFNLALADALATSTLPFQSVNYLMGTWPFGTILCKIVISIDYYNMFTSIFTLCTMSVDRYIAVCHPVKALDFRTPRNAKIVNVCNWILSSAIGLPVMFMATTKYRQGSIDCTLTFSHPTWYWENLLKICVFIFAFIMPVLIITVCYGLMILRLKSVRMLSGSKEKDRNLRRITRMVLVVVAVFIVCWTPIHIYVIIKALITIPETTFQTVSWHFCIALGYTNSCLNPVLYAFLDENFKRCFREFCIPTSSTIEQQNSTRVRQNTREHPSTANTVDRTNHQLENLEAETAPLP

| SMILES | Ki [nM] |
| --- | --- |
| CCC(=N)NCCCNC(=O)C(CC(C)C)NC(=O)CNC(=O)[C@]1(c2ccccc2)CC1CN1CC[C@@]2(C)c3cc(O)ccc3CC1C2C (stereo partly specified) | 10900 |
| CC(C)CC(NC(=O)[C@]1(c2ccccc2)CC1CN1CC[C@@]2(C)c3cc(O)ccc3CC1C2C)C(=O)NCCCCN (stereo partly specified) | 3400 |
| CC(C)CC(NC(=O)[C@]1(c2ccccc2)CC1CN1CC[C@@]2(C)c3cc(O)ccc3CC1C2C)C(=O)NCCCCCNC(=N)N (stereo partly specified) | 2790 |
| CCC(=N)NCCCCNC(=O)C(CC(C)C)NC(=O)[C@]1(c2ccccc2)CC1CN1CC[C@@]2(C)c3cc(O)ccc3CC1C2C (stereo partly specified) | 2200 |
| CCC(=N)NCCCCCCNC(=O)C(CC(C)C)NC(=O)CNC(=O)[C@]1(c2ccccc2)CC1CN1CC[C@@]2(C)c3cc(O)ccc3CC1C2C (stereo partly specified) | 4210 |
| CCC(=N)NCCCCCNC(=O)C(CC(C)C)NC(=O)CNC(=O)[C@]1(c2ccccc2)CC1CN1CC[C@@]2(C)c3cc(O)ccc3CC1C2C (stereo partly specified) | 4820 |
| CCCCC(=N)NCCCCNC(=O)C(CC(C)C)NC(=O)CNC(=O)[C@]1(c2ccccc2)CC1CN1CC[C@@]2(C)c3cc(O)ccc3CC1C2C (stereo partly specified) | 3310 |
| CC[C@H](C)[C@H](NC(=O)[C@H](CCCNC(=N)N)NC(=O)[C@H](CCCNC(=N)N)NC(=O)CNC(=O)[C@]1(c2ccccc2)CC1CN1CC[C@@]2(C)c3cc(O)ccc3CC1C2C)C(=O)OC (stereo partly specified) (X1-GRRI-OMe) | 2300 |
| CCCCC(=N)NCCCCCCNC(=O)C(CC(C)C)NC(=O)[C@]1(c2ccccc2)CC1CN1CC[C@@]2(C)c3cc(O)ccc3CC1C2C (stereo partly specified) | 2260 |
| CCCC(=N)NCCCCCCNC(=O)C(CC(C)C)NC(=O)CNC(=O)[C@]1(c2ccccc2)CC1CN1CC[C@@]2(C)c3cc(O)ccc3CC1C2C (stereo partly specified) | 2270 |

molecular target: Kappa-type opioid receptor (Cavia porcellus, UniProt P41144); assay: Displacement of [3H]-U-69,593 from Opioid receptor kappa 1 in guinea pig cerebellar.
Sequence (P41144 whole entry): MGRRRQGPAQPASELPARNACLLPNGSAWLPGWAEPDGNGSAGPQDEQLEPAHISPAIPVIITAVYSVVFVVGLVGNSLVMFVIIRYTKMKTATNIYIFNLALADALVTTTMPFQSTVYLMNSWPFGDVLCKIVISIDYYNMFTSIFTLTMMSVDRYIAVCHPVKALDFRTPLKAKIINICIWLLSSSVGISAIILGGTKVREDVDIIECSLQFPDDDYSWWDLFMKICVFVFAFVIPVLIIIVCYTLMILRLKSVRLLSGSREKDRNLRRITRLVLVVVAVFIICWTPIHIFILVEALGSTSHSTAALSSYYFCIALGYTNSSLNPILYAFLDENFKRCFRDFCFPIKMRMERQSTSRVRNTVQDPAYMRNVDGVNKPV

| SMILES | Ki [nM] |
| --- | --- |
| CCC(=N)NCCCNC(=O)C(CC(C)C)NC(=O)CNC(=O)[C@]1(c2ccccc2)CC1CN1CC[C@@]2(C)c3cc(O)ccc3CC1C2C (stereo partly specified) | 256 |
| CC(C)CC(NC(=O)[C@]1(c2ccccc2)CC1CN1CC[C@@]2(C)c3cc(O)ccc3CC1C2C)C(=O)NCCCCN (stereo partly specified) | 382 |
| CC(C)CC(NC(=O)[C@]1(c2ccccc2)CC1CN1CC[C@@]2(C)c3cc(O)ccc3CC1C2C)C(=O)NCCCCCNC(=N)N (stereo partly specified) | 216 |
| CCC(=N)NCCCCNC(=O)C(CC(C)C)NC(=O)[C@]1(c2ccccc2)CC1CN1CC[C@@]2(C)c3cc(O)ccc3CC1C2C (stereo partly specified) | 192 |
| CCC(=N)NCCCCCCNC(=O)C(CC(C)C)NC(=O)CNC(=O)[C@]1(c2ccccc2)CC1CN1CC[C@@]2(C)c3cc(O)ccc3CC1C2C (stereo partly specified) | 46.9 |
| CCC(=N)NCCCCCNC(=O)C(CC(C)C)NC(=O)CNC(=O)[C@]1(c2ccccc2)CC1CN1CC[C@@]2(C)c3cc(O)ccc3CC1C2C (stereo partly specified) | 68.4 |
| CCCCC(=N)NCCCCNC(=O)C(CC(C)C)NC(=O)CNC(=O)[C@]1(c2ccccc2)CC1CN1CC[C@@]2(C)c3cc(O)ccc3CC1C2C (stereo partly specified) | 10.2 |
| CC[C@H](C)[C@H](NC(=O)[C@H](CCCNC(=N)N)NC(=O)[C@H](CCCNC(=N)N)NC(=O)CNC(=O)[C@]1(c2ccccc2)CC1CN1CC[C@@]2(C)c3cc(O)ccc3CC1C2C)C(=O)OC (stereo partly specified) (X1-GRRI-OMe) | 54.3 |
| CCCCC(=N)NCCCCCCNC(=O)C(CC(C)C)NC(=O)[C@]1(c2ccccc2)CC1CN1CC[C@@]2(C)c3cc(O)ccc3CC1C2C (stereo partly specified) | 81 |
| CCCC(=N)NCCCCCCNC(=O)C(CC(C)C)NC(=O)CNC(=O)[C@]1(c2ccccc2)CC1CN1CC[C@@]2(C)c3cc(O)ccc3CC1C2C (stereo partly specified) | 15.4 |

molecular target: Opioid receptors; mu & kappa (UniProt P41145+P35372); assay: Ratio of affinity towards mu and kappa opioid receptors; assay type: protein assay
Sequence (P35372 whole entry, looked up): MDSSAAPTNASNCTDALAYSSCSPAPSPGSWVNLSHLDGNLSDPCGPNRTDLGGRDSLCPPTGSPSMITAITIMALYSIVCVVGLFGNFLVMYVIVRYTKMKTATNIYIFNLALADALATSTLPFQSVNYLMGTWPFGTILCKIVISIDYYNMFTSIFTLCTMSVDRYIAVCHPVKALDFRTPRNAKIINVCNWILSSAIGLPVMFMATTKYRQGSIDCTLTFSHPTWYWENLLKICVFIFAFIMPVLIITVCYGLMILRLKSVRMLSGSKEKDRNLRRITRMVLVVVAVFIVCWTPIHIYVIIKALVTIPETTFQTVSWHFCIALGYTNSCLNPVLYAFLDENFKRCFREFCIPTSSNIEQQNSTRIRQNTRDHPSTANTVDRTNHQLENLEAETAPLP
Sequence (P41145 whole entry, looked up): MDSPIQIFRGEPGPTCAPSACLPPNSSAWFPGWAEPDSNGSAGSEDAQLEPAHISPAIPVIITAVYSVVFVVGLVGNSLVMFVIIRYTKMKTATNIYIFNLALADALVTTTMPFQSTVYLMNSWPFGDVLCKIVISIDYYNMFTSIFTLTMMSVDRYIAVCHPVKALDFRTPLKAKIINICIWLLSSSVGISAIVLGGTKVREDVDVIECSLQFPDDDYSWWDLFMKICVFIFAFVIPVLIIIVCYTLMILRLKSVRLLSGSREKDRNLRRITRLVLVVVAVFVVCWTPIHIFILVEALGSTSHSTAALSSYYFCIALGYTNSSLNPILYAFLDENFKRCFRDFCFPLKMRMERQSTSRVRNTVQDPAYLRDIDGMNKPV

| SMILES | Selectivity ratio |
| --- | --- |
| CCC(=N)NCCCNC(=O)C(CC(C)C)NC(=O)CNC(=O)[C@]1(c2ccccc2)CC1CN1CC[C@@]2(C)c3cc(O)ccc3CC1C2C (stereo partly specified) | 42.5 |
| CC(C)CC(NC(=O)[C@]1(c2ccccc2)CC1CN1CC[C@@]2(C)c3cc(O)ccc3CC1C2C)C(=O)NCCCCN (stereo partly specified) | 8.9 |
| CCC(=N)NCCCCNC(=O)C(CC(C)C)NC(=O)[C@]1(c2ccccc2)CC1CN1CC[C@@]2(C)c3cc(O)ccc3CC1C2C (stereo partly specified) | 11.5 |
| CCC(=N)NCCCCCCNC(=O)C(CC(C)C)NC(=O)CNC(=O)[C@]1(c2ccccc2)CC1CN1CC[C@@]2(C)c3cc(O)ccc3CC1C2C (stereo partly specified) | 89.8 |
| CCC(=N)NCCCCCNC(=O)C(CC(C)C)NC(=O)CNC(=O)[C@]1(c2ccccc2)CC1CN1CC[C@@]2(C)c3cc(O)ccc3CC1C2C (stereo partly specified) | 70.5 |
| CCCCC(=N)NCCCCNC(=O)C(CC(C)C)NC(=O)CNC(=O)[C@]1(c2ccccc2)CC1CN1CC[C@@]2(C)c3cc(O)ccc3CC1C2C (stereo partly specified) | 325 |
| CCCCC(=N)NCCCCCCNC(=O)C(CC(C)C)NC(=O)[C@]1(c2ccccc2)CC1CN1CC[C@@]2(C)c3cc(O)ccc3CC1C2C (stereo partly specified) | 27.9 |
| CCCC(=N)NCCCCCCNC(=O)C(CC(C)C)NC(=O)CNC(=O)[C@]1(c2ccccc2)CC1CN1CC[C@@]2(C)c3cc(O)ccc3CC1C2C (stereo partly specified) | 125 |

molecular target: Delta-type opioid receptor (Rattus norvegicus, UniProt P33533); assay: Displacement of [3H]diprenorphine opioid receptor delta 1 on crude membrane fractions obtained from the whole rat brain (minus cerebellum); assay type: tissue-based
In short: as §1, with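 “DAMGO” for “DADLE”, “µ” for “δ”, “DPDPE” for “DAMGO”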

Sequence of Delta-type opioid receptor (P33533 whole entry): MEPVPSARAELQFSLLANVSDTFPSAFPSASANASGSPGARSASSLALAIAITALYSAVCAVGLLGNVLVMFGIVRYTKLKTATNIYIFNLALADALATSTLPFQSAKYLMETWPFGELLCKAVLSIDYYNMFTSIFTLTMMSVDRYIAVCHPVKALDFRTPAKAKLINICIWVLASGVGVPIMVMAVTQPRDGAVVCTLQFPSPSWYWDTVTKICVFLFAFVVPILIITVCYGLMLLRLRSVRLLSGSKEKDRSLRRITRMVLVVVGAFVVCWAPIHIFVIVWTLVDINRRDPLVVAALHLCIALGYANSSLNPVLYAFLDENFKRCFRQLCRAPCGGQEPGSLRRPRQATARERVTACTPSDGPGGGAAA

| SMILES | Ki [nM] |
| --- | --- |
| CCC(=N)NCCCNC(=O)C(CC(C)C)NC(=O)CNC(=O)[C@]1(c2ccccc2)CC1CN1CC[C@@]2(C)c3cc(O)ccc3CC1C2C (stereo partly specified) | 10400 |
| CCC(=N)NCCCCCCNC(=O)C(CC(C)C)NC(=O)CNC(=O)[C@]1(c2ccccc2)CC1CN1CC[C@@]2(C)c3cc(O)ccc3CC1C2C (stereo partly specified) | 5060 |
| CCC(=N)NCCCCCNC(=O)C(CC(C)C)NC(=O)CNC(=O)[C@]1(c2ccccc2)CC1CN1CC[C@@]2(C)c3cc(O)ccc3CC1C2C (stereo partly specified) | 5580 |
| CCCCC(=N)NCCCCNC(=O)C(CC(C)C)NC(=O)CNC(=O)[C@]1(c2ccccc2)CC1CN1CC[C@@]2(C)c3cc(O)ccc3CC1C2C (stereo partly specified) | 3660 |
| CC[C@H](C)[C@H](NC(=O)[C@H](CCCNC(=N)N)NC(=O)[C@H](CCCNC(=N)N)NC(=O)CNC(=O)[C@]1(c2ccccc2)CC1CN1CC[C@@]2(C)c3cc(O)ccc3CC1C2C)C(=O)OC (stereo partly specified) (X1-GRRI-OMe) | > 25000 |
| CCCCC(=N)NCCCCCCNC(=O)C(CC(C)C)NC(=O)[C@]1(c2ccccc2)CC1CN1CC[C@@]2(C)c3cc(O)ccc3CC1C2C (stereo partly specified) | 3260 |
| CCCC(=N)NCCCCCCNC(=O)C(CC(C)C)NC(=O)CNC(=O)[C@]1(c2ccccc2)CC1CN1CC[C@@]2(C)c3cc(O)ccc3CC1C2C (stereo partly specified) | 2430 |

organism: Cavia porcellus; assay: Ratio of affinity towards delta to kappa opioid receptor

| SMILES | Selectivity ratio |
| --- | --- |
| CCC(=N)NCCCNC(=O)C(CC(C)C)NC(=O)CNC(=O)[C@]1(c2ccccc2)CC1CN1CC[C@@]2(C)c3cc(O)ccc3CC1C2C (stereo partly specified) | 40.5 |
| CCC(=N)NCCCCCCNC(=O)C(CC(C)C)NC(=O)CNC(=O)[C@]1(c2ccccc2)CC1CN1CC[C@@]2(C)c3cc(O)ccc3CC1C2C (stereo partly specified) | 108 |
| CCC(=N)NCCCCCNC(=O)C(CC(C)C)NC(=O)CNC(=O)[C@]1(c2ccccc2)CC1CN1CC[C@@]2(C)c3cc(O)ccc3CC1C2C (stereo partly specified) | 81.6 |
| CCCCC(=N)NCCCCNC(=O)C(CC(C)C)NC(=O)CNC(=O)[C@]1(c2ccccc2)CC1CN1CC[C@@]2(C)c3cc(O)ccc3CC1C2C (stereo partly specified) | 359 |
| CCCCC(=N)NCCCCCCNC(=O)C(CC(C)C)NC(=O)[C@]1(c2ccccc2)CC1CN1CC[C@@]2(C)c3cc(O)ccc3CC1C2C (stereo partly specified) | 40.2 |
| CCCC(=N)NCCCCCCNC(=O)C(CC(C)C)NC(=O)CNC(=O)[C@]1(c2ccccc2)CC1CN1CC[C@@]2(C)c3cc(O)ccc3CC1C2C (stereo partly specified) | 158 |
